Compounds with a hit are over-represented: about 3.7% of the library has one in this group of screens.
ERAP1 HTS inh: ERAP1 (human) enzyme inhibition; Q9NZ08; recombinant ERAP1, Leu-AMC fluorescence, 60 min; inhibition, % at 10.7 µM; actives 0.15% (n = 340,000); AID 652197;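 active = mean replicate inhibition of at least 30%, or all replicates individually reaching that 30% level; inactive = mean below 30% and not every replicate reaching it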;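 note: 0% = neutral control wells and 100% = L-leucinethiol positive control wells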
F508del corr: CFTR F508del correction in bronchial cells; AID 720511; CFBE cells, YFP halide quenching; stimulated with forskolin plus potentiator P3; % fluorescence drop versus neutral controls; activity (quench increase), % at 7.58 µM; actives 0.36% (n = 350,000);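 active = mean added fluorescence quench of at least 8% versus neutral control, with both replicates also reaching 8%; inconclusive = only one of the mean or replicate conditions met; inactive = mean below 8% and not both replicates reaching 8%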;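 note: cells transiently co-express mutant CFTR-F508del with the halide-sensitive YFP; corrector assay measuring rescue of mutant channel to the surface after 24 h compound exposure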
FGF22 binding: binders of recombinant human FGF22 by thermal shift | actives 1.5% (n = 340,000) | Q9HCT0 | SYPRO orange fluorescence; percent of sucrose octasulfate shift, DMSO zero | activity (Tm shift, normalised), % at 9.99 µM;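 active = mean Tm shift, scaled 0 neutral to 100 positive control, at about 1.3% or above, every replicate too, limit read from the data; inconclusive = no clear call, values can overlap the other calls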
Target sequence (Q9HCT0 whole entry, looked up): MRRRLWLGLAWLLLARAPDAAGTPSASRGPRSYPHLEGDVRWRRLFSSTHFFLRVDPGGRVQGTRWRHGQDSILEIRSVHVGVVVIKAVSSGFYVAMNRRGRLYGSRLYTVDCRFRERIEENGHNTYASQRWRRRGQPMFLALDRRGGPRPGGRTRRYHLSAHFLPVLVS
DENV2 CPE: protects cells from dengue virus 2 cytopathic effect. DENV2-infected cells, cytopathic effect rescue, plate reader. CPE inhibition, % at 9.99 µM. actives 1.7% (n = 350,000); in the data active = CPE inhibition above about 20%, passing the limit was not always enough; inconclusive = no clear call, values can overlap the other calls; tested in BHK-21 cells;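 note: 0% = median of neutral control wells and 100% = median of positive control wells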
E-selectin induc: induces E-selectin expression in human endothelial cells; P16581; HUVEC E-selectin immunofluorescence imaging; normalized: neutral wells 0, TNF-alpha wells 100; activation, % at 7.58 µM; actives 0.37% (n = 260,000);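 active = mean E-selectin-positive cell signal at least 10% of the positive control, reached in at least 60% of replicates, without over 20% cell loss; inconclusive = no rule given, readout overlaps actives, possibly toxicity-flagged; inactive = the rest, including those meeting only one limit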
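Read-out basis: % PE-positive cells; Test system: HUVEC primary endothelial cells; Technique: immunofluorescence imaging; Dosing: single-point compound dose.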
Numbers without * were called inactive; ? = inconclusive; . = no result given.

SMILES	ERAP1 HTS inh	F508del corr	FGF22 binding	DENV2 CPE	E-selectin induc
COc1ccc([C@@H]2CC=C(C(=O)O)[C@H](c3ccccc3)N2S(=O)(=O)c2ccc(C)cc2)cc1OC	0.9	-0.1	-0.2	48.8*	-0.2
C[C@@H]1CCCCO[C@@H](CN(C)C(=O)C2CCCCC2)[C@H](C)CN([C@H](C)CO)C(=O)c2cc(NC(=O)c3ccncc3)ccc2O1	1.0	1.7	-0.5	136.0*	0.0
CC=Cc1ccc2n(c1=O)C[C@@H]1[C@@H](CO)[C@H](C(=O)N(C)C)N(CC3CC3)[C@H]21 (mixture of isomers)	1.5	0.9	-0.3	9.6	-0.2
NS(=O)(=O)c1ccc(N/N=C/c2ccccc2C(=O)O)c([N+](=O)[O-])c1	6.7	7.0	43.2*	2.4	.
C/C=C/c1ccc([C@H]2[C@H](CO)N(C(C)=O)C23CN(C(=O)c2ccncc2)C3)cc1	-0.1	-4.0	-0.1	4.0	1.0
C[C@@H]1CN([C@H](C)CO)S(=O)(=O)c2ccc(C#CC3CCCC3)cc2O[C@H]1CN(C)C	-8.5	1.4	-0.4	61.2*	.
NC(=O)C1CCN(c2nc3ccccc3nc2NS(=O)(=O)c2ccc(Br)cc2)CC1	7.7	-7.5	.	9.5	2.1
C[C@@H]1CN([C@@H](C)CO)C(=O)Cc2cc(NS(C)(=O)=O)ccc2O[C@H]1CN(C)Cc1ccc(C(F)(F)F)cc1	-0.7	-6.9	.	20.0*	0.2
Cc1oc(/N=C/c2ccccc2)c(C#N)c1C	1.6	-0.3	.	22.5*	.
CC(=O)N(C)C[C@H]1OCc2ccccc2-c2c(n(C)c3ccccc23)C(=O)N([C@H](C)CO)C[C@H]1C	-0.9	0.7	0.0	33.9*	-0.4
CC(C)NC(=O)N(C)C[C@@H]1Oc2ccc(NC(=O)Cc3cn(C)c4ccccc34)cc2C(=O)N([C@H](C)CO)C[C@H]1C	-3.0	2.0	0.0	51.8*	48.6*
COc1cccc(CNC(=O)C[C@@H]2C=C[C@@H](NC(=O)C3CC3)[C@H](CO)O2)c1	1.1	1.2	0.1	-3.5	0.2
COc1ccc(CN(C)C[C@@H]2OCCCC[C@@H](C)Oc3ccc(NS(=O)(=O)c4ccc(Cl)cc4)cc3C(=O)N([C@@H](C)CO)C[C@@H]2C)cc1	-3.4	3.5	-0.2	11.2	.
CO[C@@H]1CC[C@@H]2CCN(C)C(=O)C[C@@H](c3ccccc3)CN(C)C(=O)c3cc(C#N)ccc3OC[C@@H]1O2	.	.	.	.	0.1
COc1ccc2c3c([nH]c2c1)[C@H](CO)N(CC1CC1)CC31CN(C(=O)C2CCOCC2)C1	0.3	-0.5	-0.2	-9.8	0.2
Cc1ccsc1/C=N/NC(=O)c1ccncc1	4.6	-1.1	43.4*	1.3	-0.1
CC(C)CC#Cc1ccc2c(c1)O[C@H](CN(C)Cc1ccc(F)cc1)[C@H](C)CN([C@@H](C)CO)S2(=O)=O	-0.1	0.7	-0.3	15.7	.
COc1cc(OC)cc(C(=O)NCC(=O)OCC(=O)c2ccc3c(c2)-c2ccccc2C3)c1	1.3	-0.9	44.8*	-10.6	.
Cc1noc(C)c1S(=O)(=O)N(C)C[C@@H]1Oc2ccc(NC(=O)Nc3ccc4c(c3)OCO4)cc2CC(=O)N([C@@H](C)CO)C[C@H]1C	-0.3	-3.7	.	13.0	-4.5
O=C(NC(=S)NCCCN1CCOCC1)c1ccc([N+](=O)[O-])cc1	-3.4	-1.9	43.3*	6.0	.
Cc1ccc(NCC(=O)N/N=C/c2ccncc2)cc1	-0.3	2.0	-0.1	-0.9	.
O=C(Nc1ccc2ccccc2c1)[C@@H]1C[C@H]1[C@@H](NP(=O)(c1ccccc1)c1ccccc1)c1ccccc1	.	1.5	-0.1	40.3*	1.6
CCNC(=O)C[C@H]1CC[C@H]2[C@H](COc3ccc(NC(=O)c4ccc(F)c(F)c4)cc3C(=O)N2C)O1	0.4	-2.8	-0.1	88.2*	0.2
C=CC[C@@H](CC(=O)N[C@@H](CO)Cc1ccccc1)C(=O)N[C@@H](COC(=O)[C@@H](CC=C)Cc1ccc(F)cc1)Cc1ccccc1	-1.9	1.4	-0.2	1.5	0.2
CC(=O)c1cccc(N2C(=O)Nc3ccccc3N2O)c1	-0.4	-1.3	43.4*	1.7	0.4
SMILES	ERAP1 HTS inh	F508del corr	FGF22 binding	DENV2 CPE	E-selectin induc
C[C@@H]1CN([C@@H](C)CO)C(=O)Cc2cc(NS(C)(=O)=O)ccc2O[C@@H]1CN(C)Cc1ccc(Oc2ccccc2)cc1	-3.5	-1.2	0.0	15.4	2.1
O=C1C(Cl)=C(O)C2(Cl)C(Cl)=C(Cl)C12Cl (stereo not drawn)	4.7	0.9	1.4*	-4.3	0.0
O=C(CN1CCOCC1)N[C@@H]1CC[C@@H](CCn2cc(C3CCCC3)nn2)O[C@@H]1CO	2.8	1.2	.	-3.2	0.0
C[C@@H]1CCCCO[C@@H](CN(C)C(=O)C2CCCCC2)[C@H](C)CN([C@H](C)CO)C(=O)c2cc(NC(=O)Nc3ccc4c(c3)OCO4)ccc2O1	2.5	0.4	-0.4	-6.1	0.1
CC(C)NC(=O)Nc1ccc2c(c1)C(=O)N([C@H](C)CO)C[C@@H](C)[C@@H](CN(C)Cc1ccc3c(c1)OCO3)O2	-1.3	2.1	-0.3	-1.8	3.2
CN1C(=O)c2cc(NC(=O)NC3CCCC3)ccc2OC[C@H]2O[C@H](CC(=O)O)CC[C@@H]21	0.3	0.4	0.1	-2.3	0.0
CCOc1ccc2nc(NC(=O)CSc3nc(SC)ns3)sc2c1	1.3	-0.5	1.7*	-1.2	.
COc1ccc(S(=O)(=O)N(C)C[C@@H]2Oc3ccc(NC(=O)CCCN(C)C)cc3C(=O)N([C@@H](C)CO)C[C@H]2C)cc1	0.5	1.3	-0.2	7.7	5.0
CCCCCCCc1c(O)nc(SCCN(C)C)[nH]c1=O	.	1.2	0.2	1.6	-0.3
C[C@@H]1CN([C@@H](C)CO)C(=O)c2cc(C#CC3(O)CCCC3)cnc2O[C@@H]1CN(C)C(=O)C1CCC1	-0.4	-1.9	-0.2	.	-0.2
Cn1c(=O)c(C(=O)CSc2ccccc2)c(N)n(Cc2ccccc2)c1=O	1.6	-1.6	43.0*	10.3	.
COc1ccc([C@H]2C[C@H](O)[C@@H](n3cc(-c4ccc(F)cc4)nn3)CN2Cc2cccs2)cc1	.	8.1*	-0.2	-8.6	-1.8
CCOc1ccc(NC(=O)C(CC(=O)O)Cc2ccc(Br)cc2)cc1 (stereo not drawn)	-0.1	0.2	0.1	6.8	-0.4
CCN(CC)C(=O)Cn1cc(C(=O)C(=O)N2CC=C(c3ccccc3)CC2)c2ccccc21	1.2	1.8	43.2*	-1.6	0.3
Cc1cc(C(=O)Nc2cccc3c2O[C@H](CN(C)C)[C@H](C)CN([C@@H](C)CO)C3=O)n(C)n1	1.5	1.7	-0.5	28.5*	-0.1
Cc1cc(C)cc(C(=O)N2CCN=C2c2ccccc2)c1	-8.2	-1.7	43.2*	.	.
Fc1ccc(NC(=S)N2CCN(c3cccc(C(F)(F)F)c3)CC2)cc1	-0.9	.	-0.4	4.7	147.8*
CC(NC1CCCC1)c1ccccc1 (stereo not drawn)	-5.2	-0.5	43.9*	.	.
